thrombin 1536: thrombin (human) inhibition | alpha-thrombin, Boc-VPR-AMC fluorogenic substrate cleavage | hit rate 0.26% among 220,000 | inhibition, % at 5 µM | AID 1046;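 active = inhibition at or above 40%; inactive = inhibition below 40%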;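 note: 0% = enzyme with no compound and 100% = wells without enzyme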
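Test system: human alpha-thrombin; medium: pH 7.5 Tris-saline with Tween 20; times: reaction at room temperature; signal: AMC fluorescence at 355 nm excitation and 460 nm emission; also added: Boc-VPR-AMC substrate, 15 µM final; dosing: one concentration per compound, 5 µM, with 0.2% DMSO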
KLK5 inh: kallikrein 5 (human) inhibition. Q9Y337. recombinant hK5, fluorogenic AMC substrate cleavage. inhibition, % at 5 µM. hit rate 0.59% among 210,000;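 active = inhibition of 40% or more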;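 note: 0% = enzyme controls without compound and 100% = no-enzyme blanks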
Calpain2 inh: blocks pig calpain II enzyme activity; purified calpain II, fluorogenic peptide substrate, 30 min; inhibition, % at 16 µM; hit rate 0.37% among 220,000; AID 1236;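 active = inhibition above about 50%, limit read from the data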
FXIIa inh 1536: inhibitors of human coagulation factor XIIa. P00748. purified FXIIa, Boc-QGR-AMC fluorogenic substrate, 2 h. inhibition, % at 5 µM. hit rate 0.3% among 220,000; in the data active = inhibition above about 40%;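 note: 0% = enzyme with no compound and 100% = blank without enzyme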
Target sequence (P00748 20-372 limits assumed): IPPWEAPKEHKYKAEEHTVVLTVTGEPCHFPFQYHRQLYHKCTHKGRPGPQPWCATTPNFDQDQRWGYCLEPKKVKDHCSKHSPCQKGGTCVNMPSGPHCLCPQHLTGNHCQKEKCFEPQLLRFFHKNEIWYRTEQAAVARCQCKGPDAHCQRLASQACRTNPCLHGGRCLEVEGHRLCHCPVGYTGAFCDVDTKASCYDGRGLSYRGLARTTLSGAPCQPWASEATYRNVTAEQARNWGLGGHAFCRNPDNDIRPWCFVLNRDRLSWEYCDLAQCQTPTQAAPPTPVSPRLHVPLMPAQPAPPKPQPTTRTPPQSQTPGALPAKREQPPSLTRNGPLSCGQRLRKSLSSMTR
Target sequence (P00748 373-615 limits assumed): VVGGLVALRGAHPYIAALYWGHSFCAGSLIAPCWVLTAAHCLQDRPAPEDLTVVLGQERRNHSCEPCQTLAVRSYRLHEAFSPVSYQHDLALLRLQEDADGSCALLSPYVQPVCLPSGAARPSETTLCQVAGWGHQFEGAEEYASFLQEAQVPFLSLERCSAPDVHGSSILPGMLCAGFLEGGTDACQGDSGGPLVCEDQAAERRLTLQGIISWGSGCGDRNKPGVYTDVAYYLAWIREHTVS
FXIa inh: inhibitors of human coagulation factor XIa; purified FXIa, Boc-Glu-Ala-Arg-AMC fluorogenic substrate; inhibition, % at 5 µM; hit rate 0.14% among 220,000; P03951;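 active = inhibition of at least 40%; inactive = inhibition below 40%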;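 note: fluorescence of freed AMC excited at 355 nm; 0% = enzyme without compound and 100% = no enzyme blank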
Furin inhibitor: inhibitors of human furin; AID 463115; hit rate 0.061% among 220,000; inhibition, % at 20 µM or 30 µM; purified furin, fluorogenic substrate cleavage; in the data active = inhibition above about 25%
* marks the source's active call; other numbers are inactive results; i = inactive; . = not tested or not shown. Shown are actives, neighbours in structure and some others; about 1.4% of the full set was active somewhere.

SMILES	thrombin 1536	KLK5 inh	Calpain2 inh	FXIIa inh 1536	FXIa inh	Furin inhibitor
FC(F)(F)c1cccc(N2CCN(C(=S)NC3CCCCC3)CC2)c1	0	-16	34	11	7	2
COc1ccc(C2C(C(=O)O)c3ccccc3C(=O)N2C)cc1Br (centres undefined)	1	3	17	58*	34	-33
COc1cc(/C=C/C(=O)OCC(=O)NC(=O)NC(C)C)ccc1O	-15	-2	-16	0	-2	27*
CC(C)c1ccc(O)c(NC(=S)NC(=O)c2cccnc2)c1	3	.	12	41*	20	0
Cc1cccn2c(=O)c(/C=C(\C#N)S(=O)(=O)c3ccccc3)c(N3CCC(C(N)=O)CC3)nc12	-5	-12	-15	8	-1	-11
CCC(=O)n1nc(-c2ccccc2)nc1SCC(=O)Nc1ccc(C)cc1	52*	-22	1	28	22	-14
CCC(=O)Nc1ccc(C(=O)Nc2cccnc2)cc1	2	-14	-22	9	-10	-24
C/C(=N\NC(=S)NC1CCCCC1)c1c(F)cccc1F	9	-20	8	10	1	-21
COc1cc(CNc2ccc(O)cc2)cc(Br)c1OCc1ccccc1	1	.	64*	2	0	-26
Cc1cccc(C)c1NC(=S)N/N=C/c1c(Cl)cccc1Cl	50*	23	24	29	31	-14
O=C(NCC1CC1)c1ccc(Nc2nc3ccc(Br)cc3[nH]2)cc1	0	-18	-7	5	2	-20
CN(C)S(=O)(=O)Oc1ccsc1C(=O)Nc1cccc(Cl)c1	-1	6	29	47*	19	-12
Cc1ccc(C(=O)NCCCn2ccnc2)o1	0	1	-37	10	6	4
Cc1ccc(NC(=O)CN(C)C(=O)CCC(=O)c2cccs2)cc1	47*	14	14	-3	7	-14
Cc1cccc(NC(=O)CSCc2c(C)noc2C)c1C	0	8	24	56*	35	-27
COc1ccc(C2CC(c3ccccc3)=NN2C(=O)CN2CCN(Cc3ccccc3)CC2)cc1 (centres undefined)	85*	29	12	27	32	-10
COc1ccc(-c2ccc(CCC(=O)O)n2-c2ccccc2O)cc1	59*	16	-13	17	5	-3
COC(=O)c1ccc(Cl)c(NC(=O)CSc2ncn[nH]2)c1	-10	-23	-23	-6	-10	-23
CC12CCC(C(=O)NCc3ccc4c(c3)OCO4)(CC1=O)C2(C)C (centres undefined)	6	4	-3	21	14	-13
Nc1cc(=O)[nH]c(SCC(=O)Nc2ccc(Br)cc2)n1	-15	-20	-14	-10	-8	-17
CC(C)CCNC(=O)C12CN(Cc3ccccc3)CC1C(c1ccc([N+](=O)[O-])cc1)=NO2 (centres undefined)	11	37	58*	5	1	4
COC(=O)c1ccc2nc(NC(=O)C(C)(C)C)sc2c1	19	16	91*	30	30	-17
Cc1ccc(C)c(N(C(=O)Cc2cccs2)C(C(=O)NC2CCCC2)c2ccc(C)o2)c1 (centres undefined)	0	-10	53*	10	5	-11
COc1ccc(S(=O)(=O)N(C)CC(=O)Nc2cccc(C(C)=O)c2)cc1	-23	1	-13	-5	1	-140
O=C(Nc1ccc(Cl)c(C(F)(F)F)c1)N1CCCC(O)C1 (centres undefined)	-3	2	8	42*	3	24
SMILES	thrombin 1536	KLK5 inh	Calpain2 inh	FXIIa inh 1536	FXIa inh	Furin inhibitor
Cc1ccc(C2CC(=O)C(C=NCCN3CCN(C(=S)Nc4ccc(F)cc4)CC3)=C(O)C2)cc1 (centres undefined)	-8	-3	-1	6	-2	-9
O=C(Nc1ccc(Br)cc1)c1cccc(S(=O)(=O)Nc2cnc3ccccc3c2)c1	0	-6	-7	15	7	-10
CNC(=S)NNC(=O)CNc1ccc(C)c(Cl)c1	-1	1	9	10	4	-42
CC(C)N(CCCNC(=O)CC1Oc2ccccc2NC1=O)Cc1ccccc1 (centres undefined)	8	55*	6	22	1	-36
Cc1ccc2c(c1)C1(C(=O)N2C)N2CC3(C)CN1CC(C)(C2)C3=O (centres undefined)	1	3	17	27	19	-19
O=C(Nc1cnn(Cc2ccc(F)cc2)c1)C(c1ccccc1)c1ccccc1	-3	-14	53*	-1	0	4
CCC1CCC/C1=N\NC(=O)CCC(=O)Nc1ccccc1Cl (centres undefined)	-8	-10	-4	-4	-1	-26
CCN(CC)S(=O)(=O)c1cc(NS(=O)(=O)c2ccccc2)ccc1C	-7	-16	56*	6	5	-12
Cc1c(C#N)c(O)n(CCO)c(=O)c1N=Nc1ccc(S(N)(=O)=O)cc1	47*	11	10	25	27	10
CC(NC(=O)CCCCCN1C(=O)c2ccccc2C1=O)c1ccc2c(c1)CCCC2 (centres undefined)	-9	4	57*	-4	-1	-13
CCOc1ccccc1Nc1nnc(C)c(=O)[nH]1	0	6	-5	11	0	-18
Cc1ccc(NC(=O)CSc2nnc([C@H](C)NC(=O)OC(C)(C)C)o2)c(C)c1	6	24	28	107*	21	2
Cn1c(=O)c2c3c(sc2n2c(SCC(N)=O)nnc12)CC(C(C)(C)C)CC3 (centres undefined)	-1	-14	66*	12	5	-11
CCOC(=O)Cn1cnc2c(nnn2-c2ccc(C)cc2)c1=O	3	0	17	7	-3	-10
CCOC(=O)c1ccc(NC(=O)Cn2cc3c(n2)CCC(C)C3)cc1 (centres undefined)	-3	-8	18	13	5	-10
COC(=O)c1c(SCC(=O)Nc2ccc(C)c(C)c2)nc(=O)[nH]c1C	5	7	10	16	4	2
O=C(Cn1c(-c2ccccn2)nc2ccccc21)N/N=C/c1cccnc1	13	113*	3	30	48*	1
O=[N+]([O-])c1ccccc1NCCNS(=O)(=O)c1ccc(Cl)cc1	4	-1	13	13	9	-21
NC(=O)c1ccc(OCC(F)(F)F)nc1	0	0	4	14	4	-17
CC(=O)Nc1ccc(S(=O)(=O)NCc2cccnc2)cc1	31	47*	19	1	22	-10
O=C(COc1ccccc1)Nc1ccc(Cl)cn1	-6	-4	10	5	-2	-16
